These results are taken from ChEMBL document CHEMBL1157283, “Cytotoxic xenia diterpenoids from the soft coral Xenia umbellata” (2006).

Each structure is given as a SMILES string. In brackets after ≈: the same amount, converted by molar mass.

The test system of test [1] is A549. Nature of the test: Cytotoxicity against human A549 cells. In kind it is functional, cell-based. In a few lines:
(§1)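 Human A549 (lung adenocarcinoma) and HT-29 (colon adenocarcinoma) cells were obtained from ATCC. In vitro cytotoxicity was measured on the cultured cells.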

Test [2] deals with HT-29. As to the kind of experiment: Cytotoxicity against human HT29 cells. The test is classed as functional, cell-based. In a few lines:
as §1

For test [3], the system named is P388. Nature of the test: Cytotoxicity against mouse P388 cells. In kind it is functional. Conditions: read-out: ED50 (the source's name).

For the molecule `C=C1CC[C@@H]2O[C@@]2(C)CC[C@H](/C(=C\CC(O)C(C)(C)O)COC(C)=O)[C@H]1C(=O)OC` (stereo partly drawn) [UMBELLACIN H], the Activity result in test [1] and in test [2] was “Not toxic” in each case. In addition, in test [3], the EC50 was determined as 3.4 µg/mL (≈ 8.01 µM).

Regarding `C=C1CC/C=C(\C)CC[C@H](/C(=C\CC(O)C(C)(C)O)COC(C)=O)[C@H]1C(=O)OC` (stereo partly drawn) [UMBELLACIN F], the Activity entry in test [1] and in test [2] was “Not toxic” throughout. In addition, the EC50 in test [3] stood at 3.7 µg/mL (≈ 9.06 µM).

Turning to `CC(C)(O)/C=C/C=C1/COC(=O)[C@H]2C3=CC[C@@H](O)[C@@](C)(CC[C@H]12)C3`, the Activity entry in test [1] and in test [2] was “Not toxic” each time.

Take `COC(=O)[C@@H]1[C@@H](/C(=C\CC(O)C(C)(C)O)COC(C)=O)CC[C@]2(C)[C@@H]3CC[C@]12CO3` (stereo partly drawn) [UMBELLACIN D]: the Activity result in test [1] and in test [2] was “Not toxic” throughout. The EC50 in test [3] is 4.2 µg/mL (≈ 9.89 µM).

As for `COC(=O)[C@@H]1[C@@H](/C(=C\CC(O)C(C)(C)O)COC(C)=O)CC[C@@]2(C)C[C@]1(O)CC[C@H]2O` (stereo partly drawn) [UMBELLACIN I], the Activity result in test [1] and in test [2] was “Not toxic” each time. The EC50 in test [3] was 3.6 µg/mL (≈ 8.13 µM).

With `C=C1CC[C@@H]2O[C@@]2(C)CC[C@H]2[C@H]1C(=O)O[C@@]2(/C=C/C1OC1(C)C)COC(C)=O` (stereo partly drawn), the Activity entry in test [1] and in test [2] was “Not toxic” in each case.

For `C=C1C[C@@H](O)/C=C(\C)CC[C@@H]2/C(=C\C=C\C(C)(C)O)[C@@H](OC)O[C@H](OC)[C@@H]12`, the Activity entry in test [1] and in test [2] was “Not toxic” throughout.

On to `C=C(C)C(O)C/C=C(/COC(C)=O)[C@H]1CC[C@@]2(C)C[C@](O)(CC[C@H]2O)[C@@H]1C(=O)OC` (stereo partly drawn) [UMBELLACIN B], for which the Activity entry in test [1] and in test [2] was “Not toxic” in each case. In addition, the EC50 in test [3] came out at 1.6 µg/mL (≈ 3.77 µM).

Consider `COC(=O)[C@H]1C2=CC[C@@H](O)[C@@](C)(CC[C@@H]1/C(=C\CC(O)C(C)(C)O)COC(C)=O)C2` (stereo partly drawn) [UMBELLACIN E], for which the Activity entry in test [1] and in test [2] was “Not toxic” in each case. The EC50 in test [3] was 3.8 µg/mL (≈ 8.95 µM).

On to `C=C1CC[C@@H]2O[C@@]2(C)CC[C@H]2[C@H]1C(=O)O[C@@]2(/C=C/C1OC1(C)C)CO` (stereo partly drawn), for which the Activity entry in test [1] and in test [2] was “Not toxic” in each case.

As to `CC(C)(O)/C=C/C=C(/C=O)[C@H]1CC[C@@]2(C)C[C@](O)(CC[C@H]2O)[C@@H]1C=O`, the Activity entry in test [1] and in test [2] was “Not toxic” in each case.
